The text below walks through data of article PMC4441290 (International Journal of Oncology, 2015).

Data set [1] relates to human V2r. The following applies: cited from earlier work; for Ki: human V2r ref 5.
The test system of data set [2] is MCF-7 human breast carcinoma cells. Nature of the data set: Cell proliferation assay. Particulars: 72-h exposure, 100–1,500 nM. It is filed as cell-based. Put shortly: (§1)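 Cells seeded at 2.5×10^3 per 200 μl in complete DMEM (10% FBS, 2 mM glutamine), attached overnight. They were then exposed to peptide (100–1,500 nM) or vehicle for 72 h at 37°C, 5% CO2. MTT was added for 4 h, the product dissolved in DMSO, and absorbance read at 570 nm. Untreated control OD was set as 100% viability. Results came from at least three independent experiments, mean ± SEM.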

For data set [3], the system named is F3II mouse mammary carcinoma cells. Nature of the data set: Cell proliferation assay. It is filed as cell-based. The following applies: 72 h, concentration-dependent. Put shortly: as §1
In data set [4] the test system is MDA-MB-231 cells. Kind of data set: Clonogenic. The following applies: read-out: IC50 colony formation; MDA-MB-231, 7 days. It is filed as cell-based, human. The method in brief:
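MDA-MB-231 cells were grown in complete medium containing peptide (100–1,500 nM), with medium plus peptide renewed after 72 h. Colonies of >50 cells were counted 7 days after seeding. IC50 was derived by linear regression of the concentration–inhibition plot. Data are from at least three independent experiments, mean ± SEM.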

Data set [5] deals with HMVEC-L human microvascular endothelial cells. Nature of the data set: Endothelial cell morphogenesis. It is filed as cell-based. Particulars: 100 nM, 24 h.
Data set [6] concerns MDA-MB-231 xenografts. Nature of the data set: MDA-MB-231 xenograft tumour progression. It is filed as in vivo, BALB/c athymic mice. Particulars: 0.3 μg/kg i.v. thrice weekly. The method in brief: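 Athymic BALB/c nude females were injected s.c. with 5×10^6 MDA-MB-231 cells in 300 μl of DMEM:Matrigel (1:1). From day 14, at tumours of ~50 mm3, mice received 0.3 μg/kg i.v. thrice weekly against a saline vehicle. Caliper volumes were calculated as 0.52 × width² × length. Growth rate is the slope of the linear regression of volume over time, mean ± SD.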

Data set [7] concerns F3II mammary tumours. Nature of the data set: F3II subcutaneous tumour progression and spontaneous lung metastases. It counts as in vivo, BALB/c mice. The method in brief: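 Syngeneic female BALB/c mice were injected s.c. with 2×10^5 F3II cells. Dosing started 7 days later, at tumours of ~50 mm3, with 0.3 μg/kg i.v. thrice weekly against a saline vehicle. Caliper volumes were calculated as 0.52 × width² × length. Mice were necropsied on day 50, and Bouin-fixed lungs were scored for macroscopic nodules under a dissecting microscope. Data are mean ± SD.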

In data set [8] the test system is F3II cells injected into the tail vein. Kind of data set: Experimental lung metastases assay. It is filed as in vivo, BALB/c mice. Particulars: 0.3 μg/kg i.v., two doses (time zero and 24 h), day 21. Put shortly:
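Female 8-week-old SPF BALB/c mice received 2×10^5 F3II cells in DMEM via the tail vein. Peptide at 0.3 μg/kg was given i.v. twice: at time zero and 24 h after cell injection. On day 21, lungs were excised, weighed, fixed in Bouin's solution and photographed, and lung nodules were counted.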

Data set [9] can be described thus: Acute toxicology study. It counts as in vivo, Wistar rats. The following applies: for ALT / AST / Creatinine / Direct bilirubin / Fibrinogen / GGT / Glucose / Hematocrit / RBC / Total protein / WBC / Weight: 72 h, mean ± SD.
The test system of data set [10] is VWF. The following applies: after i.v. injection ref 4; cited from earlier work.
For data set [11], the system named is MDA-MB-231 human breast carcinoma cells. Nature of the data set: Cell proliferation assay. The following applies: MDA-MB-231, tolvaptan 1,500 nM plus [V^4Q^5]dDAVP 1,500 nM. It is filed as cell-based. The method in brief: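 MDA-MB-231 cells were seeded at 2.5×10^3 per 200 μl in complete DMEM and attached overnight. They were then given 1,500 nM test peptide alone or with the competitive V2r antagonist tolvaptan (1,500 nM) for 72 h. MTT was added for 4 h, DMSO used to solubilise, and absorbance read at 570 nm. Untreated control was set as 100%. There were at least three independent experiments, mean ± SEM.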

Marks after values point to notes of the source that are not given here.

By Ki is commonly meant the dissociation constant of the complex between target and ligand, obtained from inhibition or displacement. As for 4-valine-dDAVP, the “affinity for the human V2r relative to dDAVP” value in [1] (higher affinity than dDAVP ref 5) is recorded as 10 fold. Moreover, the Ki in data set [1] is 2.2 nM.
The IC50 is the point on the concentration scale where inhibition reaches its midpoint. On to `NC(=O)CC[C@@H]1NC(=O)[C@H](Cc2ccccc2)NC(=O)[C@H](Cc2ccc(O)cc2)NC(=O)CCSSC[C@@H](C(=O)N2CCC[C@H]2C(=O)N[C@H](CCCN=C(N)N)C(=O)NCC(N)=O)NC(=O)[C@H](CC(N)=O)NC1=O` [dDAVP, 1-deamino-8-D-arginine vasopressin], for which the “effect on proliferation in MCF-7 cell cultures” value in data set [2] was “mild reduction of proliferation”. In [3], the “cytostatic effect on F3II cells” value is reported as “mild cytostatic effect”. Also, in data set [4], the IC50 turned out to be 1440 nM. The capillary-like tube formation entry in data set [5] was “did not displayed any significant effects”. Besides, the “reduction in the number of blood vessels (intratumoural vascular density)” value in data set [6] was determined as 30%. This compound came in with a tumour growth rate in data set [6] (mean ± SD, control 7.44±0.66) of 5.72±0.72 mm^3/day. Besides, the spontaneous lung metastases entry in data set [7] (0.3 μg/kg i.v. thrice weekly for 6 weeks, day 50) is recorded as “not significant”. Further, the final tumour volume in [7] (0.3 μg/kg i.v. thrice weekly, mean ± SD, P>0.05, control 1822.3±1185) worked out at 1574.8±466.1 mm^3. Further, in [8], the “reduction of the number of lung nodules” value was 32%. Also, in data set [9] (1 μg/kg single i.v.), the ALT turned out to be 22.8±3.4 IU/l, the AST came to 36.6±11.6 IU/l, the Creatinine amounted to 0.70 ± 0.16 mg/mL and the Direct bilirubin amounted to 0.13 ± 0.04 mg/dL. Further, in [9] (1 μg/kg single i.v.), the Fibrinogen turned out to be 221.0 ± 67.8 mg/dL, the GGT is 2.8±0.8 IU/l, the Glucose is recorded as 207.0±25.7 ^d mg/dl and the Hematocrit was determined as 40.4±2.3%. For the same compound, in data set [9] (1 μg/kg single i.v.), the RBC is listed as 5.2±0.3 10^6/ml, the Total protein was 6.6 ± 0.8 g/dL, the WBC is recorded as 4.8±0.3 10^3/ml and the Weight came out at 234.2 ± 8.1 g. Moreover, in data set [9] (10 μg/kg single i.v.), the ALT turned out to be 22.6±3.4 IU/l, the AST is listed as 30.0±5.6 IU/l, the Creatinine turned out to be 0.65 ± 0.08 mg/mL and the Direct bilirubin is 0.14±0.02 ^d mg/dl. Besides, in [9] (10 μg/kg single i.v.), the Fibrinogen was 226.7 ± 48.4 mg/dL, the GGT is 2.6±0.9 IU/l, the Glucose is on record as 218.8±20.0 ^d mg/dl and the Hematocrit stood at 40.5±2.7%. Moreover, in data set [9] (10 μg/kg single i.v.), the RBC is 5.5±0.3 10^6/ml, the Total protein worked out at 6.9 ± 0.5 g/dL, the WBC was 4.4±0.5 10^3/ml and the Weight is 240.3 ± 9.4 g. In addition, in data set [9] (100 μg/kg single i.v.), the ALT came out at 21.3±2.1 IU/l, the AST is given as 47.5±17.8 IU/l, the Creatinine was 0.70 ± 0.09 mg/mL and the Direct bilirubin is listed as 0.17±0.03 ^d mg/dl. For the same compound, in data set [9] (100 μg/kg single i.v.), the Fibrinogen was found to be 243.0 ± 63.1 mg/dL, the GGT was determined as 3.0±1.2 IU/l, the Glucose is reported as 230.7±12.1 ^d mg/dl and the Hematocrit is 41.8±3.4%. In addition, in data set [9] (100 μg/kg single i.v.), the RBC is 5.7±0.3 10^6/ml, the Total protein came to 7.0 ± 0.5 g/dL, the WBC is 4.1±0.7 10^3/ml and the Weight was 241.8 ± 16.8 g. Moreover, in [9] (reference standard, single i.v. 1, 10 or 100 μg/kg), the safety profile result is reported as “consistent with previous observations”. Further, the Ki in data set [1] is 23.3 nM. Also, in data set [10], the “time of peak levels of VWF release” value is 60 to 90 min.
Consider `Cc1ccccc1C(=O)Nc1ccc(C(=O)N2CCCC(O)c3cc(Cl)ccc32)c(C)c1` (stereo not drawn) [tolvaptan], for which the “blockade of growth-modulating activity of [V^4Q^5]dDAVP” value in data set [11] is reported as “completely abolished”.
